Results reported in ChEMBL document CHEMBL1132557, “Novel, potent, semisynthetic antimalarial carba analogues of the first-generation 1,2,4-trioxane artemether” (J Med Chem, 1999).
pIC50: −log10 of the molar value.

Tests used:
Mus musculus = assay: Compound was tested in vivo for antimalarial activity against Plasmodium berghei in the mice (Mus musculus) model.; format: functional
Summary of the method: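 Male random Swiss albino mice, 18-22 g, infected ip with 10^7 P. berghei NS-strain parasitized erythrocytes; ip dosing once daily for four consecutive days starting on infection day; vehicle methanol/PBS/DMSO (2:5:3). Parasitemia read the day after last dose; ED50 (50% suppression vs vehicle-only controls) taken from log dose vs parasitemia plot.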

Plasmodium falciparum [1] = assay: In vitro antimalarial activity against chloroquine-sensitive Plasmodium falciparum HB3; format: functional, organism-based
Summary of the method: (§1)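 P. falciparum kept in human erythrocytes in RPMI 1640 with 25 mM HEPES, 32 mM NaHCO3, 10% human serum, under 3% O2/4% CO2/93% N2. 48-h assay at 2% parasitemia, 0.5% hematocrit; DMSO stocks diluted in medium; triplicates. [3H]hypoxanthine (0.5 μCi) added at 24 h, harvested 24 h later; IC50 by probit interpolation of log dose-response.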

Plasmodium falciparum [2] = assay: In vitro antimalarial activity against chloroquine-resistant Plasmodium falciparum K1
Plasmodium falciparum [3] = assay: In vitro antimalarial activity against chloroquine-sensitive Plasmodium falciparum K1; format: functional, organism-based; summary of the method: as §1

With C[C@H]1[C@@H](CCO)O[C@@H]2OC3(C)CC[C@H]4[C@H](C)CC[C@@H]1[C@@]24OO3 (single isomer, unassigned) the ED50 (Mus musculus) was 7.81 mg/kg, the pIC50 (Plasmodium falciparum [1]) was 8.45 and the pIC50 (Plasmodium falciparum [2]) was 8.18.

In the case of C[C@H]1[C@@H](CCOCc2cccc(F)c2)O[C@@H]2OC3(C)CC[C@H]4[C@H](C)CC[C@@H]1[C@@]24OO3 (single isomer, unassigned), the pIC50 (Plasmodium falciparum [1]) was 9.49 and the pIC50 (Plasmodium falciparum [2]) was 8.19.

C[C@H]1[C@@H](CCOCc2ccccc2C(F)(F)F)O[C@@H]2OC3(C)CC[C@H]4[C@H](C)CC[C@@H]1[C@@]24OO3 (single isomer, unassigned) was tested, and the pIC50 (Plasmodium falciparum [1]) was 8.79 and the pIC50 (Plasmodium falciparum [2]) was 8.44.

C[C@H]1[C@@H](CCOC(=O)c2ccccc2F)O[C@@H]2OC3(C)CC[C@H]4[C@H](C)CC[C@@H]1[C@@]24OO3 (single isomer, unassigned) showed a pIC50 (Plasmodium falciparum [1]) of 9.28 and a pIC50 (Plasmodium falciparum [2]) of 8.95.

Work on C[C@H]1[C@@H](CCOC(=O)c2ccc(F)cc2)O[C@@H]2OC3(C)CC[C@H]4[C@H](C)CC[C@@H]1[C@@]24OO3 (single isomer, unassigned) yielded a pIC50 (Plasmodium falciparum [1]) of 9.16 and a pIC50 (Plasmodium falciparum [2]) of 8.72.

Compound C[C@H]1[C@@H](CCOC(=O)c2ccc(C(F)(F)F)cc2)O[C@@H]2OC3(C)CC[C@H]4[C@H](C)CC[C@@H]1[C@@]24OO3 (single isomer, unassigned) has a pIC50 (Plasmodium falciparum [1]) of 9.23 and a pIC50 (Plasmodium falciparum [2]) of 7.85.

C[C@H]1[C@@H](CCOC(=O)c2cccc(F)c2)O[C@@H]2OC3(C)CC[C@H]4[C@H](C)CC[C@@H]1[C@@]24OO3 (single isomer, unassigned) showed an ED50 (Mus musculus) of 6.99 mg/kg, a pIC50 (Plasmodium falciparum [1]) of 9.46 and a pIC50 (Plasmodium falciparum [2]) of 8.42.

For C[C@H]1[C@@H](CCOC(=O)c2cccc(C(F)(F)F)c2)O[C@@H]2OC3(C)CC[C@H]4[C@H](C)CC[C@@H]1[C@@]24OO3 (single isomer, unassigned), the pIC50 (Plasmodium falciparum [1]) was 9.19 and the pIC50 (Plasmodium falciparum [2]) was 8.33.

C[C@H]1[C@@H](CCOCc2ccc(C(F)(F)F)cc2)O[C@@H]2OC3(C)CC[C@H]4[C@H](C)CC[C@@H]1[C@@]24OO3 (single isomer, unassigned) was tested, and the pIC50 (Plasmodium falciparum [1]) was 8.37 and the pIC50 (Plasmodium falciparum [3]) was 8.43.

Work on C[C@H]1[C@@H](CCOCc2ccc(F)cc2)O[C@@H]2OC3(C)CC[C@H]4[C@H](C)CC[C@@H]1[C@@]24OO3 (single isomer, unassigned) yielded a pIC50 (Plasmodium falciparum [1]) of 9.14 and a pIC50 (Plasmodium falciparum [2]) of 8.22.

In the case of CO[C@H]1O[C@@H]2O[C@@]3(C)CC[C@H]4[C@H](C)CC[C@@H]([C@H]1C)[C@@]24OO3 [ARTEMETHER], the ED50 (Mus musculus) was 3.15 mg/kg.

For C[C@@H]1CC[C@H]2[C@@H](C)C(=O)O[C@@H]3O[C@@]4(C)CC[C@@H]1[C@]32OO4 [ARTEMISININ], the pIC50 (Plasmodium falciparum [1]) was 8.52 and the pIC50 (Plasmodium falciparum [2]) was 8.44.

For C[C@H]1[C@@H](O)O[C@@H]2O[C@@]3(C)CC[C@H]4[C@H](C)CC[C@@H]1[C@@]24OO3 [ARTENIMOL], the ED50 (Mus musculus) was 1.15 mg/kg, the pIC50 (Plasmodium falciparum [1]) was 8.98 and the pIC50 (Plasmodium falciparum [2]) was 8.66.
